Results on 2 compounds are retold here after publication PMC3206322 (ACS chemical neuroscience, 2011).

Common to all, as to assay type: cell-based
The target of assay [1] is T1, GluA2Qflip AMPA receptor (Homo sapiens, UniProt P42262). The assay is described as follows: Laser-pulse photolysis amplitude measurement of whole-cell current. An outline of the steps:
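HEK-293S cells in DMEM/10% FBS at 37 °C, 5% CO2, were transiently transfected with GluA2Qflip by calcium phosphate, with GFP and large T-antigen plasmids, and used at 48 h. Whole-cell recording at −60 mV, pH 7.4, 22 °C in HEPES/NaCl buffer. Caged glutamate was photolysed by a 355 nm pulse after 6 s inhibitor preincubation. The A/AI ratio versus inhibitor concentration was fitted by eq 6.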

Assay [2] deals with T1, GluA2Qflip AMPA receptor. Nature of the assay: Laser-pulse photolysis rate measurement of channel opening. Particulars: for Mechanism of inhibition: inhibited both kop and kcl. An outline of the steps:
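Transfected HEK-293S cells expressing GluA2Qflip were whole-cell clamped at −60 mV, pH 7.4, 22 °C. After 6 s preincubation with inhibitor, caged glutamate was photolysed by a 355 nm laser pulse of 200–800 μJ, with released glutamate calibrated against free glutamate in the same cell. The kcl term was taken from kobs at 100 μM glutamate over a range of inhibitor concentrations (eq 4), and kop at 350 μM (eq 5).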

Assay [3] deals with T1, GluA2Qflip AMPA receptor. The assay is described as follows: Solution-flow amplitude measurement of whole-cell current. The conditions noted are these: Ki (closed-channel), solution-flow technique, GluA2Qflip in HEK-293 cells; 100 μM glutamate; amplitude A/AI, eq 6.
[4] abbreviates: Ki (100 μM glu), amplitude measurement, laser-pulse photolysis, GluA2Qflip in HEK-293 cells, 100 μM glutamate, closed-channel state.

The Ki is the dissociation constant of the complex between target and ligand, obtained from inhibition or displacement. Lower therefore signals tighter binding.

The structures appear in SMILES notation. Values joined by “and” are separate entries in the source; they are usually repeats but may differ in a detail not shown here. Identical values can stand only once.

T1 sequence (P42262 25-883 isoform P42262-2 limits assumed): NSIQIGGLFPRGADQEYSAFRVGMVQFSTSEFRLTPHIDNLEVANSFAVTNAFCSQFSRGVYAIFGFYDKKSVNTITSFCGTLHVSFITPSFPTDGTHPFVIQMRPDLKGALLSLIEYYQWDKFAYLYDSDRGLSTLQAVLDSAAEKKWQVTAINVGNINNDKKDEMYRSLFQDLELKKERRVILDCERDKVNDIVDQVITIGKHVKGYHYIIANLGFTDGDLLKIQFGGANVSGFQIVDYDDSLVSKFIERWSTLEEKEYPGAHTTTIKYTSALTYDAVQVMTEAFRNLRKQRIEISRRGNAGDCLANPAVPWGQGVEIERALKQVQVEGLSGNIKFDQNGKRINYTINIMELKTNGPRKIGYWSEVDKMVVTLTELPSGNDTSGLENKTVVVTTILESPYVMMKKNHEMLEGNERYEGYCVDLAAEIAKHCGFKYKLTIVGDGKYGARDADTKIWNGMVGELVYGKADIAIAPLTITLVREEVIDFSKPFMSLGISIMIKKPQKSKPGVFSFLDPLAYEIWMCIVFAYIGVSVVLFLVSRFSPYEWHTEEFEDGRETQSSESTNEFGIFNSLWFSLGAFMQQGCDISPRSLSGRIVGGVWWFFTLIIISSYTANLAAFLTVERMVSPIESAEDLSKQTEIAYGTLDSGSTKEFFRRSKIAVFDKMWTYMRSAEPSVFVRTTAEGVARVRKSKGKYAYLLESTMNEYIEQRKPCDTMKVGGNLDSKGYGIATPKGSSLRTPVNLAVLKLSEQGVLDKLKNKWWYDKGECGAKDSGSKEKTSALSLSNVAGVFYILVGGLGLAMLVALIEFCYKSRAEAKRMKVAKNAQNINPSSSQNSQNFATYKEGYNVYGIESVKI

For `Nc1ccc(C2=NNC(=O)Cc3cc4c(cc32)OCO4)cc1` [BDZ-2, 1-(4-aminophenyl)-3,5-dihydro-7,8-methylenedioxy-4H-2,3-benzodiazepin-4-one], the Ki was 23 to 25 µM on GluA2Qflip AMPA receptor [1]; 25 ± 1 µM at GluA2Qflip AMPA receptor [1] (setting [4]); 48 µM and 194 µM on GluA2Qflip AMPA receptor [2]; 25 ± 1 µM at GluA2Qflip AMPA receptor [3]. The Mechanism of inhibition entry on GluA2Qflip AMPA receptor [2] was “noncompetitive”.

For the compound `CC1=NN=C(c2ccc(N)cc2)c2cc3c(cc2C1)OCO3` [GYKI 52466, 1-(4-aminophenyl)-4-methyl-7,8-methylenedioxy-5H-2,3-benzodiazepine], the Ki on GluA2Qflip AMPA receptor [1] is 14 to 16 µM; at GluA2Qflip AMPA receptor [1] (setting [4]), 15 ± 1 µM; on GluA2Qflip AMPA receptor [2], 61 µM and 128 µM; on GluA2Qflip AMPA receptor [3] it was 14 ± 1 µM. For the same compound, on GluA2Qflip AMPA receptor [2], the Mechanism of inhibition entry is reported as “noncompetitive”.
